# Measured values gathered from unrelated publications.
# Each line is one published result; the experiments were not run side by side.
# Organism: Staphylococcus aureus
# Read-out: microbial growth
Structure (SMILES),test,system,conditions,MIC
c1ccc2c(-c3nc4ccccc4[nH]3)c3ccccc3cc2c1,broth dilution,ATCC29213 MSSA,,32 µg/mL
Nc1ncnc2c1c(-c1cnc3[nH]ccc3c1)nn2C1CCCC1,,NCTC8325,,> 30 µM
CC1(C(=O)O)CCC(C(=O)Nc2ccc(Nc3ccccc3)cc2)C1(C)C (stereo not drawn),,,,> 128 µg/mL
O=c1[nH]cc(F)c(=O)[nH]1,broth dilution,,24 h,1 µg/mL
O=C(NOCC1CC1)c1ccc(F)c(F)c1Nc1ccc(I)cc1Cl,,NCTC8325,,> 30 µM
FC(F)(F)c1cc(-c2nnc(Sc3cc(Cl)nc(Sc4ccccc4)n3)[nH]2)cc(C(F)(F)F)c1,,83254,,1.6 µM
C[C@@H](O)[C@H]1C(=O)N2C(C(=O)O)=C(SCCN=CN)C[C@H]12,broth dilution,KCTC1621,16 h,8 µM
COc1c(C(=O)Nc2ccc(C(=O)O)cc2)ccc2nc(-c3cc(NC(=O)C(CC(N)=O)NC(=O)c4ccc(NC(=O)c5ccc(C#N)cc5)cc4)cn3C)[nH]c12 (stereo not drawn),,ATCC29213,,> 64 µg/mL
COc1c(C)c(OC)c2c(c1C)OC(c1ccccc1)CC2=O (stereo not drawn),broth dilution,ATCC25923,,5000 µg/mL
CC(C)COc1c(NC(=O)c2ccc(NC(=O)[C@H](CC(N)=O)NC(=O)c3ccc(NC(=O)c4ccc(C#N)cc4)cc3)cc2)ccc(C(=O)Nc2ccc(C(=O)O)cc2)c1O,,ATCC29213,,0.25 µg/mL
C/C=C(\C)c1cc(O)c(C)c(OC(=O)c2c(C)cc(O)c(Cl)c2O)c1,broth dilution,ATCC29213,,8 µg/mL
CC[C@@H]1C(=O)N(C)c2cnc(Nc3ccc(C(=O)N[C@H]4CC[C@H](N5CCN(CC6CC6)CC5)CC4)cc3OC)nc2N1C(C)C,,NCTC8325,,> 30 µM
Cc1ccc2nc(-c3ccc([N+](=O)[O-])cc3)[nH]c2c1,broth dilution,ATCC29213 MSSA,,128 µg/mL
COC(=O)c1cc(Sc2ccc(NC(=O)Nc3ccc(Cl)c(C(F)(F)F)c3)cc2)ccn1,,NCTC8325,24 h,3 µM
O=C(O)CN1C(=O)/C(=C/c2c3ccccc3c(-c3ccc(N(c4ccccc4)c4ccccc4)cc3)c3ccccc23)NC1=S,broth dilution,ATCC43300,,> 1000 µg/mL
Cc1[nH]c(/C=C2\C(=O)Nc3ccc(S(=O)(=O)N(C)c4cccc(Cl)c4)cc32)c(C)c1C(=O)N1CCN(C)CC1,,NCTC8325,,> 30 µM
COc1cccc(OC)c1C(=O)N[C@@H]1C(=O)N2[C@@H]1SC(C)(C)[C@@H]2C(=O)O,,129,clinical isolate,37.5 µM
O=C(O)c1cn(C2CC2)c2cc(N3CCNCC3)c(F)cc2c1=O,broth dilution,ATCC25923,,0.49 µg/mL
COc1ccc(-c2nc3ccccc3[nH]2)cc1O,broth dilution,ATCC29213 MSSA,,128 µg/mL
COc1cc2nccc(Oc3ccc(NC(=O)Nc4cc(C)on4)c(Cl)c3)c2cc1OC,,NCTC8325,,> 30 µM
CC1CCN(CCCN2/C(=C/c3cc[n+](C)c4ccccc34)Sc3ccccc32)CC1.[I-],broth dilution,ATCCBAA44,,2 µg/mL
